The target in experiment [1] is Platelet-activating factor receptor (Mus musculus) (UniProt Q62035). Nature of the experiment: Antagonism of Platelet activating factor (PAF)in mice after Intravenous administration, assayed by PAF-induced death. In kind it is functional, organism-based. The essentials: (§1)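 Mice dosed with test agent intravenously or orally, then injected with a lethal dose of PAF. Protection from PAF-induced death was scored. ED50 was taken as the dose that reduced mortality by 50%. Oral testing used the same method as intravenous testing.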
Platelet-activating factor receptor (Mus musculus), sequence (Q62035 whole entry): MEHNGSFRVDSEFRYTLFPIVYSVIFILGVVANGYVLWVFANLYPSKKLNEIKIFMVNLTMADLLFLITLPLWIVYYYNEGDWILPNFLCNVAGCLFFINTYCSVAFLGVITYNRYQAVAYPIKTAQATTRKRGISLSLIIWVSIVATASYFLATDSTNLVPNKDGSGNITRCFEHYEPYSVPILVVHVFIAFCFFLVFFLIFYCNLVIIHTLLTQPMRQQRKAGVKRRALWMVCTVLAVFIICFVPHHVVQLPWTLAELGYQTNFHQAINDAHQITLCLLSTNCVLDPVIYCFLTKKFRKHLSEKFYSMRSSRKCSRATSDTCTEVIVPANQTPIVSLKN

Experiment [2] has as its target T1, Thromboxane-A synthase (Rattus norvegicus) (UniProt P49430).
T1 sequence (whole entry): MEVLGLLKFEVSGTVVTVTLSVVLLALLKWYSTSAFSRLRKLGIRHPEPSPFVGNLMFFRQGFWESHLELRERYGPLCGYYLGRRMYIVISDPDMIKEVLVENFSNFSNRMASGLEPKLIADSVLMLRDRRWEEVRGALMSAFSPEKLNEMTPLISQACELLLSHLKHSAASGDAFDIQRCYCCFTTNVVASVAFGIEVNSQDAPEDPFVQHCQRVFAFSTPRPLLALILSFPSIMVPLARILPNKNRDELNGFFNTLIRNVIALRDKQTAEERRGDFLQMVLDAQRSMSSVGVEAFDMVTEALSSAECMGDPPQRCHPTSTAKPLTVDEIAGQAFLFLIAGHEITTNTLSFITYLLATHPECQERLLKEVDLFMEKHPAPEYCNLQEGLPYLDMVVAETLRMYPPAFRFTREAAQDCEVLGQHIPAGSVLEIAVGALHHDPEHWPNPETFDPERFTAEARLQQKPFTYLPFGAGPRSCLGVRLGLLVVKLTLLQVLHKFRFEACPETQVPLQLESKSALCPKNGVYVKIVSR
Nature of the experiment: Thromboxane synthase inhibitor (TxSI) activity was assessed by ex vivo inhibition of serum TXB2 production in rat after oral administration. In kind it is functional, organism-based. The essentials:
(§2)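 Rats dosed intravenously or orally. Blood was then taken, and serum TxB2 production was measured ex vivo. Values are reported as ED50 doses in mg/kg. Oral testing used the same method as intravenous testing.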

Experiment [3] has as its target Platelet-activating factor receptor (Mus musculus) (UniProt Q62035). Briefly: Antagonism of Platelet activating factor (PAF) activity in mice after oral administration, assayed by PAF-induced death. In kind it is functional, organism-based. The essentials:
as §1

Experiment [4] is described as follows: Inhibition of Platelet activating factor (PAF)- induced platelet aggregation in rabbit platelet rich plasma (PRP). In kind it is functional.
Experiment [5] deals with T1, Thromboxane-A synthase (Rattus norvegicus). Briefly: Thromboxane synthase inhibitor (TxSI) activity assessed by ex vivo inhibition of serum TXB2 production in rat after Intravenous administration. In kind it is functional, organism-based. In short, it runs like this: as §2
The next experiment concerns the target T2, Thromboxane-A synthase (Homo sapiens, UniProt P24557).
T2 sequence (P24557 whole entry): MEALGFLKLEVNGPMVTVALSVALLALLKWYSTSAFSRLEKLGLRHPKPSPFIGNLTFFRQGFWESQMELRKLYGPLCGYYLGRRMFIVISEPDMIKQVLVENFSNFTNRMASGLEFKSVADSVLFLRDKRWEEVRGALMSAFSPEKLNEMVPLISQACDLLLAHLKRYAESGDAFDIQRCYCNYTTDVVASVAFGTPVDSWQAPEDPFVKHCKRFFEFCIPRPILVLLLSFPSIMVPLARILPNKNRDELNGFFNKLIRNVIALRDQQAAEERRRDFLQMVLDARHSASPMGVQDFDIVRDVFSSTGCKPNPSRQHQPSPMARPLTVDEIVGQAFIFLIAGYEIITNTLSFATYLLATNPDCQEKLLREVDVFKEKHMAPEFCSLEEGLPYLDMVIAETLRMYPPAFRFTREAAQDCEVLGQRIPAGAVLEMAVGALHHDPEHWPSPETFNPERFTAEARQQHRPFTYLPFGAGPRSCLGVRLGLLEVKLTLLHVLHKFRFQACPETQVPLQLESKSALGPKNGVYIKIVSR
Nature of the experiment: In vitro inhibition of thromboxane synthase (TXA2) in human platelet microsomes [reduced formation of TXB2 from prostaglandin H2(PGH2)]. In kind it is functional, Microsome.

Bounds are passed on as bounds.

One may read the ED50 as the dose that gives a 50% effect, or the effect in half of the subjects. Read a low ED50 as an effect at a small dose. The IC50 is the midpoint of a concentration-inhibition curve. Regarding `Cc1nnc2n1-c1sc3c(c1C(c1ccccc1Cl)=NC2C)CCN(Cc1cccc(/C(=N\OCCCCC(=O)OCCN2CCOCC2)c2cccnc2)c1)C3` (centres undefined), the ED50 in experiment [1] is 0.54 mg/kg; in experiment [2], 8.9 mg/kg; in experiment [3], > 10 mg/kg; in experiment [5] it was 0.77 mg/kg. The half-maximal inhibitory concentration (IC50) was 81 nM in experiment [4] and 151 nM on Thromboxane-A synthase (read-out: IC50).
For the compound `CCOC(=O)CCCCO/N=C(\c1ccccc1)c1cccnc1`, the ED50 in experiment [2] is > 0.1 mg/kg; in experiment [5] it was 0.01 mg/kg. In addition, the half-maximal inhibitory concentration (IC50) at Thromboxane-A synthase (read-out: IC50) was found to be 1 nM.
As to `CCOC(=O)CCCCO/N=C(/c1cccnc1)c1cccc(CN2CCc3c(sc4c3C(c3ccccc3Cl)=NCc3nnc(C)n3-4)C2)c1`, the ED50 in experiment [1] was 0.8 mg/kg; in experiment [2], > 10 mg/kg; in experiment [3], > 10 mg/kg; in experiment [5], 0.1 mg/kg. Moreover, the IC50 in experiment [4] stood at 200 nM; on Thromboxane-A synthase (read-out: IC50) it was 65 nM.
In the case of `Cc1nnc2n1-c1sc3c(c1C(c1ccccc1Cl)=NC2C)CCN(Cc1cccc(/C(=N\OCCCCC(=O)OCCCc2cccnc2)c2cccnc2)c1)C3` (centres undefined), the ED50 in experiment [1] is 0.54 mg/kg; in experiment [3] it was > 10 mg/kg; in experiment [5], > 1 mg/kg. Besides, the concentration for half-maximal inhibition (IC50) is 65 nM in experiment [4] and > 1000 nM at Thromboxane-A synthase (read-out: IC50).
For the compound `CCOC(=O)CCCCO/N=C(/c1cccnc1)c1cccc(C(=O)N2CCc3c(sc4c3C(c3ccccc3Cl)=NC(C)c3nnc(C)n3-4)C2)c1` (centres undefined), the 50% effective dose (ED50) was 0.47 mg/kg in experiment [1], 2.3 mg/kg in experiment [3] and > 1 mg/kg in experiment [5]. Besides, the half-maximal inhibitory concentration (IC50) in experiment [4] turned out to be 60 nM.
With `CCOC(=O)CCCC/C=C(\c1ccc(CN2CCc3c(sc4c3C(c3ccccc3Cl)=NC(C)c3nnc(C)n3-4)C2)cc1)c1cccnc1` (centres undefined), the ED50 in experiment [1] worked out at 0.55 mg/kg; in experiment [2] it was 5.2 mg/kg; in experiment [3], 1.6 mg/kg; in experiment [5], 1 mg/kg. Further, the half-inhibitory concentration (IC50) in experiment [4] came to 32 nM; at Thromboxane-A synthase (read-out: IC50), 72 nM.
For the compound `CCOC(=O)C1=C(c2ccc(-n3c(C)nc4cnccc43)cc2)NC(C)=C(C(=O)Nc2ccccn2)C1c1ccccc1Cl` (centres undefined), the 50% effective dose (ED50) was determined as 0.1 mg/kg in experiment [1] and 1.55 mg/kg in experiment [3]. The IC50 result against Thromboxane-A synthase is on record as “Not Active”.
For the compound `CCOC(=O)CCCCO/N=C(\c1ccc(CN2CCc3c(sc4c3C(c3ccccc3Cl)=NC(C)c3nnc(C)n3-4)C2)cc1)c1cccnc1` (centres undefined), the 50% effective dose (ED50) is 1.35 mg/kg in experiment [1], > 10 mg/kg in experiment [2], > 10 mg/kg in experiment [3] and 1 mg/kg in experiment [5]. Moreover, the half-maximal inhibitory concentration (IC50) in experiment [4] was 46 nM; at Thromboxane-A synthase (read-out: IC50) it was 80 nM.
On to `CCOC(=O)CCCCO/N=C(/c1cccnc1)c1cccc(CCCCN2CCc3c(sc4c3C(c3ccccc3Cl)=NC(C)c3nnc(C)n3-4)C2)c1` (centres undefined), for which the 50% effective dose (ED50) in experiment [1] is 0.38 mg/kg; in experiment [2], 6.9 mg/kg; in experiment [3], > 10 mg/kg; in experiment [5], 0.53 mg/kg. In addition, the figures for the IC50 (in experiment [4]; at Thromboxane-A synthase (read-out: IC50)) were 54 nM and 21 nM, respectively.
As for `CCOC(=O)CCCC/C=C(/c1cccnc1)c1cccc(CN2CCc3c(sc4c3C(c3ccccc3Cl)=NC(C)c3nnc(C)n3-4)C2)c1` (centres undefined), the 50% effective dose (ED50) in experiment [1] was 0.6 mg/kg; in experiment [2], 3.2 mg/kg; in experiment [3], > 10 mg/kg; in experiment [5], 0.71 mg/kg. The 50% inhibitory concentration (IC50) in experiment [4] turned out to be 39 nM; on Thromboxane-A synthase (read-out: IC50), 68 nM.
In the case of `CCOC(=O)CCCCO/N=C(\c1ccc(CC(=O)N2CCc3c(sc4c3C(c3ccccc3Cl)=NC(C)c3nnc(C)n3-4)C2)cc1)c1cccnc1` (centres undefined), the ED50 in experiment [1] is 4.2 mg/kg; in experiment [3] it was > 10 mg/kg; in experiment [5] it was > 1 mg/kg. The 50% inhibitory concentration (IC50) turned out to be 85 nM in experiment [4] and 69 nM at Thromboxane-A synthase (read-out: IC50).
For `CCCNC(=O)CCCCO/N=C(/c1cccnc1)c1cccc(CN2CCc3c(sc4c3C(c3ccccc3Cl)=NC(C)c3nnc(C)n3-4)C2)c1` (centres undefined), in that order: 0.54 mg/kg, > 10 mg/kg, > 1 mg/kg, 71 nM and 540 nM.
With `O=C(O)/C=C/c1ccc(Cn2ccnc2)cc1`, the values for the ED50 in experiment [2] and in experiment [5] were 0.1 mg/kg and 0.02 mg/kg, respectively.
Take `Cc1nnc2n1-c1sc3c(c1C(c1ccccc1Cl)=NC2C)CCN(Cc1cccc(/C(=N\OCCCCC(=O)O)c2cccnc2)c1)C3` (centres undefined): the ED50 in experiment [1] is 0.47 mg/kg; in experiment [2] it was 10 mg/kg; in experiment [3], > 10 mg/kg; in experiment [5], 1 mg/kg. Besides, the half-inhibitory concentration (IC50) in experiment [4] was 980 nM; on Thromboxane-A synthase (read-out: IC50) it was 24 nM.
For the compound `CCOC(=O)CCCCO/N=C(/c1cccnc1)c1ccccc1C(=O)N1CCc2c(sc3c2C(c2ccccc2Cl)=NC(C)c2nnc(C)n2-3)C1` (centres undefined), the ED50 is 2.4 mg/kg in experiment [1], > 10 mg/kg in experiment [3] and > 1 mg/kg in experiment [5]. The IC50 was 200 nM in experiment [4] and > 1000 nM on Thromboxane-A synthase (read-out: IC50).
As for `CCOC(=O)CCCCO/N=C(\c1ccc(C(=O)N2CCc3c(sc4c3C(c3ccccc3Cl)=NC(C)c3nnc(C)n3-4)C2)cc1)c1cccnc1` (centres undefined), the ED50 in experiment [1] is 0.2 mg/kg; in experiment [3], 0.5 mg/kg; in experiment [5], > 1 mg/kg. The compound further showed a concentration for half-maximal inhibition (IC50) in experiment [4] of 100 nM.
Take `CCOC(=O)CCCCO/N=C(/c1cccnc1)c1cccc(CCCC(=O)N2CCc3c(sc4c3C(c3ccccc3Cl)=NC(C)c3nnc(C)n3-4)C2)c1` (centres undefined): the results for the median effective dose (ED50) in experiment [1], in experiment [3] and in experiment [5] were 1.05 mg/kg, > 10 mg/kg and > 1 mg/kg, respectively. The results for the IC50 (in experiment [4]; on Thromboxane-A synthase (read-out: IC50)) were 39 nM and 41 nM, respectively.
For `Cc1nnc2n1-c1sc3c(c1C(c1ccccc1Cl)=NC2C)CCN(Cc1cccc(/C(=N\OCCCCC(=O)OCc2ccccc2)c2cccnc2)c1)C3` (centres undefined), the ED50 in experiment [1] was 0.54 mg/kg; in experiment [3], > 10 mg/kg; in experiment [5], > 1 mg/kg. The concentration for half-maximal inhibition (IC50) was 98 nM in experiment [4] and 465 nM at Thromboxane-A synthase (read-out: IC50).
Take `CCOC(=O)CCCCO/N=C(\c1ccc(COCC(=O)N2CCc3c(sc4c3C(c3ccccc3Cl)=NC(C)c3nnc(C)n3-4)C2)cc1)c1cccnc1` (centres undefined): the figures for the ED50 in experiment [1], in experiment [3] and in experiment [5] were 4.2 mg/kg, > 10 mg/kg and > 1 mg/kg, respectively. In addition, the values for the IC50 (in experiment [4]; at Thromboxane-A synthase (read-out: IC50)) were 60 nM and 58 nM, respectively.
Consider `Cc1nnc2n1-c1sc3c(c1C(c1ccccc1Cl)=NC2C)CCNC3` (centres undefined), for which, in experiment [1], the ED50 is > 5 mg/kg. Further, the IC50 in experiment [4] is 245 nM; on Thromboxane-A synthase (read-out: IC50), > 1000 nM.
In the case of `CCOC(=O)CCCCO/N=C(/c1cccnc1)c1cccc(CN2CCc3c(sc4c3C(c3ccccc3Cl)=NC(C)c3nnc(C)n3-4)C2)c1` (centres undefined), the median effective dose (ED50) in experiment [1] was 0.2 mg/kg; in experiment [2], > 10 mg/kg; in experiment [3] it was > 10 mg/kg; in experiment [5], 0.1 mg/kg. Moreover, the IC50 came to 47 nM in experiment [4] and 59 nM on Thromboxane-A synthase (read-out: IC50).
In the case of `O=C(O)CCCC/C=C(/c1ccccc1)c1cccnc1`, the median effective dose (ED50) in experiment [2] was 0.05 mg/kg; in experiment [5] it was 0.01 mg/kg.

Source of the values: ChEMBL document CHEMBL1135874, “Novel agents combining platelet activating factor (PAF) receptor antagonist with thromboxane synthase inhibitor (TxSI)” (Bioorg Med Chem Lett, 2002).
